From ChEMBL document CHEMBL4392827, “Tryptamine derivatives disarm colistin resistance in polymyxin-resistant gram-negative bacteria” (Bioorg Med Chem, 2019)

What was measured:
Acinetobacter baumannii [1] = test: Potentiation of colistin-induced antimicrobial activity against colistin-resistant Acinetobacter baumannii isolate 3942 assessed as fold reduction in colistin MIC at 5 uM after 18 hrs by broth microdilution assay; assay type: functional
In short: (§1)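 CLSI-adapted broth microdilution. Bacteria were grown 4–6 h in cation-adjusted Mueller-Hinton broth and subcultured to 5 ×10^5 CFU/mL. The subculture was dosed with adjuvant from DMSO stock at a constant final concentration, then colistin was added and serially diluted across wells. Plates were incubated stationary at 37°C for 18 h and the MIC recorded. Fold reduction is relative to the colistin MIC without adjuvant.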

Escherichia coli [2] = test: Potentiation of colistin-induced antimicrobial activity against Escherichia coli ATCC 25922 assessed as fold reduction in colistin MIC at 60 uM after 18 hrs by broth microdilution assay; assay type: functional
In short: (§2)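 Bacteria grown 4–6 h in cation-adjusted Mueller-Hinton broth and diluted to 5 ×10^5 CFU/mL. Adjuvant from DMSO stock held at fixed 60 μM while colistin is twofold serially diluted in the same adjuvant-dosed broth. Plates sealed and kept stationary at 37°C for 18 h. Colistin MIC read and fold reduction taken relative to colistin alone.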

Acinetobacter baumannii [3] = test: Potentiation of colistin-induced antimicrobial activity against colistin-resistant Acinetobacter baumannii isolate 3942 assessed as fold reduction in colistin MIC at 20 uM after 18 hrs by broth microdilution assay; assay type: functional; in short: as §1
Klebsiella pneumoniae [4] = test: Potentiation of colistin-induced antimicrobial activity against colistin-resistant Klebsiella pneumoniae isolate A5 assessed as fold reduction in colistin MIC at 60 uM after 18 hrs by broth microdilution assay; assay type: functional
In short: (§3)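 Checkerboard-style resensitization following adapted CLSI broth microdilution. Bacteria were grown 4–6 h in CAMHB and subcultured to 5×10^5 CFU/mL. Adjuvant was added from DMSO stock and held constant while colistin was serially diluted in the dosed subculture. Plates were incubated stationary at 37°C for 18 h, then MICs were read. Fold reduction was taken relative to the colistin MIC without adjuvant.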

Klebsiella pneumoniae [5] = test: Potentiation of colistin-induced antimicrobial activity against colistin-resistant Klebsiella pneumoniae isolate C3 assessed as fold reduction in colistin MIC at 20 uM after 18 hrs by broth microdilution assay; assay type: functional; in short: as §1
Acinetobacter baumannii [6] = test: Potentiation of colistin-induced antimicrobial activity against colistin-resistant Acinetobacter baumannii isolate 3942 assessed as fold reduction in colistin MIC at 15 uM after 18 hrs by broth microdilution assay; assay type: functional; in short: as §1
Acinetobacter baumannii [7] = test: Potentiation of colistin-induced antimicrobial activity against colistin-resistant Acinetobacter baumannii isolate 3942 assessed as fold reduction in colistin MIC at 30 uM incubated for 2 to 24 hrs under shaking condition in presence of 0.001% triton X-100 by broth microdilution assay; assay type: functional
Klebsiella pneumoniae [8] = test: Toxicity in Klebsiella pneumoniae B9 after 18 hrs by broth microdilution assay; assay type: organism-based
In short: (§4)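 Single-agent MIC per CLSI broth microdilution. Cells from a 4–6 h culture in cation-adjusted Mueller-Hinton broth adjusted to 5 ×10^5 CFU/mL. Compound (DMSO stock) added to 200 μM top concentration and twofold serially diluted six times, with an untreated control row. Plates sealed and incubated stationary at 37°C for 18 h before MIC read.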

Acinetobacter baumannii [9] = test: Potentiation of colistin-induced antimicrobial activity against colistin-resistant Acinetobacter baumannii isolate 3942 after 18 hrs by broth microdilution assay; assay type: functional, organism-based
In short: (§5)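 Colistin MIC was determined by adapted CLSI broth microdilution in CAMHB (5×10^5 CFU/mL inoculum), with adjuvant held at fixed levels of 5, 10, 15, 20, 30, 40, 50 or 60 μM. Adjuvant was dosed from DMSO stock while colistin was serially diluted. Plates were incubated stationary at 37°C for 18 h. Fold reduction was taken versus colistin alone.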

Escherichia coli [10] = test: Toxicity in Escherichia coli ATCC 25922 after 18 hrs by broth microdilution assay; assay type: organism-based; conditions: in vitro; in short: as §4
Klebsiella pneumoniae [11] = test: Potentiation of colistin-induced antimicrobial activity against colistin-resistant Klebsiella pneumoniae isolate C3 assessed as fold reduction in colistin MIC at 50 uM after 18 hrs by broth microdilution assay; assay type: functional; in short: as §1
Acinetobacter baumannii [12] = test: Potentiation of colistin-induced antimicrobial activity against colistin-resistant Acinetobacter baumannii isolate 3942 assessed as fold reduction in colistin MIC at 40 uM after 18 hrs by broth microdilution assay; assay type: functional; in short: as §1
Klebsiella pneumoniae [13] = test: Potentiation of colistin-induced antimicrobial activity against colistin-resistant Klebsiella pneumoniae B9 assessed as fold reduction in colistin MIC at 60 uM after 18 hrs by broth microdilution assay; assay type: functional; in short: as §3
Acinetobacter baumannii [14] = test: Potentiation of colistin-induced antimicrobial activity against colistin-resistant Acinetobacter baumannii isolate 3942 assessed as fold reduction in colistin MIC at 50 uM after 18 hrs by broth microdilution assay; assay type: functional; in short: as §1
Acinetobacter baumannii [15] = test: Potentiation of colistin-induced antimicrobial activity against Acinetobacter baumannii ATCC 17978 assessed as fold reduction in colistin MIC at 60 uM after 18 hrs by broth microdilution assay; assay type: functional; in short: as §2
Acinetobacter baumannii [16] = test: Potentiation of colistin-induced antimicrobial activity against colistin-resistant Acinetobacter baumannii isolate 3942 assessed as fold reduction in colistin MIC at 60 uM incubated for 2 to 24 hrs under shaking condition in presence of 0.001% triton X-100 by broth microdilution assay; assay type: functional
Acinetobacter baumannii [17] = test: Potentiation of colistin-induced antimicrobial activity against colistin-resistant Acinetobacter baumannii isolate 4112 assessed as fold reduction in colistin MIC at 60 uM after 18 hrs by broth microdilution assay; assay type: functional; in short: as §3
Klebsiella pneumoniae [18] = test: Potentiation of colistin-induced antimicrobial activity against colistin-resistant Klebsiella pneumoniae isolate C3 assessed as fold reduction in colistin MIC at 5 uM after 18 hrs by broth microdilution assay; assay type: functional; in short: as §1
Acinetobacter baumannii [19] = test: Toxicity in colistin-resistant Acinetobacter baumannii isolate 3942 at 60 uM after 18 hrs by broth microdilution assay; assay type: organism-based
Klebsiella pneumoniae [20] = test: Potentiation of colistin-induced antimicrobial activity against colistin-resistant Klebsiella pneumoniae isolate C3 after 18 hrs by broth microdilution assay; assay type: functional, organism-based; in short: as §5
Acinetobacter baumannii [21] = test: Potentiation of colistin-induced antimicrobial activity against colistin-resistant Acinetobacter baumannii isolate 3942 assessed as fold reduction in colistin MIC at 10 uM after 18 hrs by broth microdilution assay; assay type: functional; in short: as §1
Klebsiella pneumoniae [22] = test: Potentiation of colistin-induced antimicrobial activity against Klebsiella pneumoniae ATCC BAA-2146 expressing NDM1 gene assessed as fold reduction in colistin MIC at 60 uM after 18 hrs by broth microdilution assay; assay type: functional; in short: as §2
Klebsiella pneumoniae [23] = test: Potentiation of colistin-induced antimicrobial activity against colistin-resistant Klebsiella pneumoniae isolate C3 assessed as fold reduction in colistin MIC at 60 uM after 18 hrs by broth microdilution assay; assay type: functional; in short: as §3
Acinetobacter baumannii [24] = test: Potentiation of colistin-induced antimicrobial activity against colistin-resistant Acinetobacter baumannii isolate 3941 assessed as fold reduction in colistin MIC at 60 uM after 18 hrs by broth microdilution assay; assay type: functional; in short: as §3
[25] = Hemolytic activity in sheep erythrocytes assessed as hemolysis at 100 uM incubated for 1 hr under shaking condition by UV-spectrophotometry; assay type: ADME, cell-based, Ovis aries, Erythrocyte; conditions: read-out: Activity
In short: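 Washed sheep erythrocytes (defibrinated blood spun, resuspended in PBS three times) diluted 10-fold in PBS containing compound from DMSO stock. DMSO negative control (0% lysis), 1% Triton X100 positive control (100% lysis). 1 h at 37°C with shaking, then spun 10 min at 10,000 rpm and supernatant diluted 1:40 in distilled water.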

Escherichia coli [26] = test: Potentiation of colistin-induced antimicrobial activity against colistin-resistant Escherichia coli ATCC 25922 expressing mcr1 gene assessed as fold reduction in colistin MIC at 60 uM after 18 hrs by broth microdilution assay; assay type: functional; in short: as §3

## O=C(NCc1c[nH]c2ccccc12)c1cc(Br)c(Br)[nH]1
Acinetobacter baumannii [1]
  fold change (FC): 0
Escherichia coli [2]
  fold change (FC): 4
Acinetobacter baumannii [3]
  fold change (FC): 16
Klebsiella pneumoniae [4]
  fold change (FC): 512
Klebsiella pneumoniae [5]
  fold change (FC): 128
Acinetobacter baumannii [6]
  fold change (FC): 8
Acinetobacter baumannii [7]
  fold change (FC): 128
Klebsiella pneumoniae [8]
  MIC: > 200 µM
Acinetobacter baumannii [9]
  Activity: Dose-dependent effect
Escherichia coli [10]
  MIC: > 200 µM
Klebsiella pneumoniae [11]
  fold change (FC): 512
Acinetobacter baumannii [12]
  fold change (FC): 256
Klebsiella pneumoniae [13]
  fold change (FC): 2048
Acinetobacter baumannii [14]
  fold change (FC): 512
Acinetobacter baumannii [15]
  fold change (FC): 4
Acinetobacter baumannii [16]
  fold change (FC): 1024
Acinetobacter baumannii [17]
  fold change (FC): 2048
Klebsiella pneumoniae [18]
  fold change (FC): 4
Acinetobacter baumannii [19]
  Activity: Non-Toxic
Klebsiella pneumoniae [20]
  Activity: Dose-dependent effect
Acinetobacter baumannii [21]
  fold change (FC): 2
Klebsiella pneumoniae [22]
  fold change (FC): 0
Klebsiella pneumoniae [23]
  fold change (FC): 2048
Acinetobacter baumannii [24]
  fold change (FC): 1024
[25]
  hemolysis at 1 h, 100 µM: < 1%
Escherichia coli [26]
  fold change (FC): 16
